Broadly, the Kd is the concentration at which binding is half-saturated. The IC50 is the point on the concentration scale where inhibition reaches its midpoint. Read a low IC50 as inhibition by little substance.

Consider 14 molecules from ChEMBL document CHEMBL4699666, “Cyclic Peptidyl Inhibitors against CAL/CFTR Interaction for Treatment of Cystic Fibrosis” (J Med Chem, 2020).

Non-standard residues stand in square brackets, D forms with d. Residues, ends and D or L forms follow the SMILES beside them. *: point of attachment. 1Nal = N[C@@H](Cc1cccc2ccccc12)C(=O)O; 2Nal = N[C@@H](Cc1ccc2ccccc2c1)C(=O)O; Bta = N[C@@H](Cc1csc2ccccc12)C(=O)O; Pen = CC(C)(S)[C@H](N)C(=O)O; Tle = CC(C)(C)[C@H](N)C(=O)O; Nicotinoyl = O=C(c1cccnc1)*

Series [1] addresses T1, Na(+)/H(+) exchange regulatory cofactor NHE-RF2 (Homo sapiens, UniProt Q15599). Kind of series: Binding affinity to NHERF2 PDZ1 domain (unknown origin) expressed in Escherichia coli BL21 incubated for 1 hr by fluorescence polarization based competition assay. The method, boiled down: (§1)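 CAL, NHERF1 and NHERF2 PDZ domains carried a C-terminal His6 tag, were expressed in E. coli BL21 (0.1 mM IPTG, 16 h at 18 °C) and purified on Ni-NTA. For direct binding, 50 nM fluorescein-labelled peptide was titrated with PDZ protein (0–2.5 μM CAL; 0–25 μM NHERF1/2) in PBS pH 7.4 with 0.01% Triton X-100 and 2 mM TCEP for 1 h at room temperature. Fluorescence polarization gave KD; n = 3.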
In general terms: In fluorescence polarisation assays a small probe gives low polarisation when free and higher when bound to something large.

Series [2] has as its target T1, Na(+)/H(+) exchange regulatory cofactor NHE-RF2. Kind of series: Binding affinity to NHERF2 PDZ2 domain (unknown origin) expressed in Escherichia coli BL21 incubated for 1 hr by fluorescence polarization based competition assay.
For series [3], the target named is T2, Na(+)/H(+) exchange regulatory cofactor NHE-RF1 (Homo sapiens, UniProt O14745).
T2 sequence (O14745 whole entry): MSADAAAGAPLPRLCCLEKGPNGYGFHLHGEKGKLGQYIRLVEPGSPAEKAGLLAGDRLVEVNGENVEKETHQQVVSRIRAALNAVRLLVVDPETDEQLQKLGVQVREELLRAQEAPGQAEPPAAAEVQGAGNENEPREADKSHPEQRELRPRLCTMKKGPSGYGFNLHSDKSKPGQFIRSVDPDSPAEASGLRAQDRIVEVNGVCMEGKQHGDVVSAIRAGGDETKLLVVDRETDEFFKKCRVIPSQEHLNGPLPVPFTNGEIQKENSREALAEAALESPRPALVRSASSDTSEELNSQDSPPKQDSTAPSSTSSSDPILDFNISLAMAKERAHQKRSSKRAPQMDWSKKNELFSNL
Kind of series: Binding affinity to NHERF1 PDZ1 domain (unknown origin) expressed in Escherichia coli BL21 incubated for 1 hr by fluorescence polarization based competition assay. The procedure, abridged: as §1

Series [4] addresses T3, Golgi-associated PDZ and coiled-coil motif-containing protein (Homo sapiens, UniProt Q9HD26). Kind of series: Binding affinity to C-terminal His6 tagged CAL PDZ domain (unknown origin) expressed in Escherichia coli BL21 incubated for 1 hr by fluorescence polarization assay.
Series [5] has as its target T3, Golgi-associated PDZ and coiled-coil motif-containing protein. The series can be described thus: Binding affinity to C-terminal His6 tagged CAL PDZ domain (unknown origin) expressed in Escherichia coli BL21 incubated for 1 hr using FAM-ANSRWPTSII-OH probe by fluorescence polarization based competition assay.
For series [6] the target is unchanged. Kind of series: Binding affinity to C-terminal His6 tagged CAL PDZ domain (unknown origin) expressed in Escherichia coli BL21 incubated for 1 hr using FAM-22 probe by fluorescence polarization based competition assay.
Series [7] in a line: Drug uptake in human HeLa cells at 5 uM incubated for 2 hrs by flow cytometry relative to CPP9. Format: ADME, cell-based. The method, boiled down:
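Naphthofluorescein-labelled cyclic peptides (5 μM final, 0.5% DMSO, in DMEM with 10% FBS) were applied to HeLa cells, seeded the day before at 15 × 10^4 per well, for 2 h at 37 °C. Cells were washed with cold DPBS, trypsinized and analysed by flow cytometry. Mean fluorescence was expressed as % of CPP9; n = 3.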
(In general: In flow cytometry, cells or beads pass a laser one at a time.)

T1 sequence (Q15599 whole entry, the tested form may be a part): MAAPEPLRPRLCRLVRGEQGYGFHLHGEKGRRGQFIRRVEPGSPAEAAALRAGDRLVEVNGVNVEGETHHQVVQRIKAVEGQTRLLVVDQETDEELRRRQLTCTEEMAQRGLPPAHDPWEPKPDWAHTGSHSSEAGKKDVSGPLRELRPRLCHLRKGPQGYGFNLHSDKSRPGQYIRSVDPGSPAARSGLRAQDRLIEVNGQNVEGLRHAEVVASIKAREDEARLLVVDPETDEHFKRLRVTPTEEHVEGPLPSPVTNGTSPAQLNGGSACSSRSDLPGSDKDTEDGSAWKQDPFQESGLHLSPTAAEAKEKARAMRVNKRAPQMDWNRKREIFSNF

`C[C@@H](O)[C@H](NC(=O)[C@@H](NC(=O)[C@H](CCC(N)=O)NC(=O)[C@H](Cc1c[nH]c2ccccc12)NC(=O)[C@H](Cc1ccc2ccccc2c1)NC(=O)[C@H](CCCNC(=N)N)NC(=O)[C@H](CCCNC(=N)N)NC(=O)[C@@H](CCCNC(=N)N)NC(=O)[C@H](CS)NC(=O)CCNC(=S)Nc1ccc(-c2c3ccc(=O)cc-3oc3cc(O)ccc23)c(C(=O)O)c1)C(C)(C)S)C(=O)N[C@@H](CCCNC(=N)N)C(=O)N[C@H](C(=O)O)C(C)(C)C`: the Kd in series [1] stood at 1.87 µM; in series [2], 4.07 µM; in series [3] it was 1.64 µM; in series [4], 0.113 µM.

`C[C@@H](O)[C@H](NC(=O)[C@@H](NC(=O)[C@@H]1CCCCN1C(=O)[C@H](Cc1csc2ccccc12)NC(=O)[C@H](Cc1ccc2ccccc2c1)NC(=O)[C@H](CCCNC(=N)N)NC(=O)[C@H](CCCNC(=N)N)NC(=O)[C@@H](CCCNC(=N)N)NC(=O)[C@H](CS)NC(=O)COCCOCCNC(=S)Nc1ccc2c(c1)C(=O)OC21c2ccc(O)cc2Oc2cc(O)ccc21)C(C)(C)S)C(=O)N[C@@H](CCCNC(=N)N)C(=O)N[C@H](C(=O)O)C(C)(C)C`: the Kd in series [1] turned out to be 1.37 µM; in series [2], 7.48 µM; in series [3], 0.78 µM; in series [4], 0.006 µM.

As to `CC(=O)N[C@@H](CCCNC(=N)N)C(=O)N[C@@H](CCCNC(=N)N)C(=O)N[C@@H](Cc1ccccc1)C(=O)N[C@@H](Cc1c[nH]c2ccccc12)C(=O)N[C@@H](CCC(N)=O)C(=O)N[C@@H](CS)C(=O)N[C@H](C(=O)N[C@@H](CCCCNC(=N)N)C(=O)N[C@H](C(=O)O)C(C)(C)C)[C@@H](C)O`, the IC50 in series [5] was determined as 2.4 µM.

In the case of `C[C@@H](O)[C@H](NC(=O)[C@@H](NC(=O)[C@@H]1CCCN1C(=O)[C@H](Cc1csc2ccccc12)NC(=O)[C@H](Cc1ccc2ccccc2c1)NC(=O)[C@H](CCCNC(=N)N)NC(=O)[C@H](CCCNC(=N)N)NC(=O)[C@@H](CCCNC(=N)N)NC(=O)[C@H](CS)NC(=O)COCCOCCNC(=S)Nc1ccc2c(c1)C(=O)OC21c2ccc(O)cc2Oc2cc(O)ccc21)C(C)(C)S)C(=O)N[C@@H](CCCNC(=N)N)C(=O)N[C@H](C(=O)O)C(C)(C)C`, the Kd in series [1] is 6.04 µM; in series [2], 7.66 µM; in series [3], 3.97 µM; in series [4], 0.087 µM.

Turning to `CC(=O)N[C@@H](CS)C(=O)N[C@@H](CCCNC(=N)N)C(=O)N[C@@H](CCCNC(=N)N)C(=O)N[C@@H](CCCNC(=N)N)C(=O)N[C@@H](Cc1ccccc1)C(=O)N[C@@H](Cc1cccc2ccccc12)C(=O)N[C@@H](CCC(N)=O)C(=O)N[C@@H](CS)C(=O)N[C@H](C(=O)N[C@@H](CCCNC(=N)N)C(=O)N[C@H](C(=O)O)C(C)(C)C)[C@@H](C)O` (Ac-CRRRF[1Nal]QCTR[Tle]-OH), the IC50 in series [6] was determined as 1.8 µM.

In series [6], `CC(=O)N[C@@H](CS)C(=O)N[C@@H](CCCNC(=N)N)C(=O)N[C@@H](CCCNC(=N)N)C(=O)N[C@@H](CCCNC(=N)N)C(=O)N[C@@H](Cc1cccc2ccccc12)C(=O)N[C@@H](Cc1c[nH]c2ccccc12)C(=O)N[C@@H](CCC(N)=O)C(=O)N[C@H](C(=O)N[C@H](C(=O)N[C@@H](CCCNC(=N)N)C(=O)N[C@H](C(=O)O)C(C)(C)C)[C@@H](C)O)C(C)(C)S` (Ac-CRRR[1Nal]WQ[Pen]TR[Tle]-OH) displayed an IC50 of 0.15 µM.

As to `CC(=O)N[C@@H](CS)C(=O)N[C@@H](CCCNC(=N)N)C(=O)N[C@@H](CCCNC(=N)N)C(=O)N[C@@H](CCCNC(=N)N)C(=O)N[C@@H](Cc1ccc2ccccc2c1)C(=O)N[C@@H](Cc1c[nH]c2ccccc12)C(=O)N[C@@H](CCC(N)=O)C(=O)N[C@H](C(=O)N[C@H](C(=O)N[C@@H](CCCNC(=N)N)C(=O)N[C@H](C(=O)O)C(C)(C)C)[C@@H](C)O)C(C)(C)S` (Ac-CRRR[2Nal]WQ[Pen]TR[Tle]-OH), in series [6], the IC50 turned out to be 0.15 µM.

Regarding `CC(=O)N[C@@H](CS)C(=O)N[C@@H](CCCNC(=N)N)C(=O)N[C@H](CCCNC(=N)N)C(=O)N[C@@H](CCCNC(=N)N)C(=O)N[C@@H](Cc1ccc2ccccc2c1)C(=O)N[C@@H](Cc1c[nH]c2ccccc12)C(=O)N[C@@H](CCC(N)=O)C(=O)N[C@H](C(=O)N[C@H](C(=O)N[C@@H](CCCNC(=N)N)C(=O)N[C@H](C(=O)O)C(C)(C)C)[C@@H](C)O)C(C)(C)S` (Ac-CR[dR]R[2Nal]WQ[Pen]TR[Tle]-OH), the Drug uptake in series [7] is given as 17%.

In series [7], `CC(=O)N[C@@H](CS)C(=O)N[C@H](CCCNC(=N)N)C(=O)N[C@@H](CCCNC(=N)N)C(=O)N[C@@H](CCCNC(=N)N)C(=O)N[C@@H](Cc1ccc2ccccc2c1)C(=O)N[C@@H](Cc1c[nH]c2ccccc12)C(=O)N[C@@H](CCC(N)=O)C(=O)N[C@H](C(=O)N[C@H](C(=O)N[C@@H](CCCNC(=N)N)C(=O)N[C@H](C(=O)O)C(C)(C)C)[C@@H](C)O)C(C)(C)S` (Ac-C[dR]RR[2Nal]WQ[Pen]TR[Tle]-OH) registered a Drug uptake of 28%. This molecule also showed an IC50 in series [6] of 0.17 µM.

For `CC(=O)N[C@@H](CS)C(=O)N[C@H](CCCNC(=N)N)C(=O)N[C@@H](CCCNC(=N)N)C(=O)N[C@@H](CCCNC(=N)N)C(=O)N[C@@H](Cc1ccc2ccccc2c1)C(=O)N[C@@H](Cc1c[nH]c2ccccc12)C(=O)N[C@H](C(=O)N[C@H](C(=O)N[C@H](C(=O)N[C@@H](CCCNC(=N)N)C(=O)N[C@H](C(=O)O)C(C)(C)C)[C@@H](C)O)C(C)(C)C)C(C)(C)S` (Ac-C[dR]RR[2Nal]W[Pen][Tle]TR[Tle]-OH), in series [7], the Drug uptake was found to be 92%.

Consider `CC(=O)N[C@@H](CS)C(=O)N[C@H](CCCNC(=N)N)C(=O)N[C@@H](CCCNC(=N)N)C(=O)N[C@@H](CCCNC(=N)N)C(=O)N[C@@H](Cc1ccc2ccccc2c1)C(=O)N[C@@H](Cc1csc2ccccc12)C(=O)N1CCC[C@H]1C(=O)N[C@H](C(=O)N[C@H](C(=O)N[C@@H](CCCNC(=N)N)C(=O)N[C@H](C(=O)O)C(C)(C)C)[C@@H](C)O)C(C)(C)S` (Ac-C[dR]RR[2Nal][Bta]P[Pen]TR[Tle]-OH), for which the Drug uptake in series [7] was determined as 36%.

In the case of `CC(=O)N[C@@H](CS)C(=O)N[C@H](CCCNC(=N)N)C(=O)N[C@@H](CCCNC(=N)N)C(=O)N[C@@H](CCCNC(=N)N)C(=O)N[C@@H](Cc1ccc2ccccc2c1)C(=O)N[C@@H](Cc1csc2ccccc12)C(=O)N[C@H](C(=O)N[C@H](C(=O)N[C@H](C(=O)N[C@@H](CCCNC(=N)N)C(=O)N[C@H](C(=O)O)C(C)(C)C)[C@@H](C)O)C(C)(C)C)C(C)(C)S` (Ac-C[dR]RR[2Nal][Bta][Pen][Tle]TR[Tle]-OH), the Drug uptake in series [7] is listed as 518%. The molecule further showed a half-maximal inhibitory concentration (IC50) in series [6] of 0.24 µM.

Turning to `CC(=O)N[C@@H](CS)C(=O)N[C@H](CCCNC(=N)N)C(=O)N[C@H](CCCNC(=N)N)C(=O)N[C@@H](CCCNC(=N)N)C(=O)N[C@@H](Cc1ccc2ccccc2c1)C(=O)N[C@@H](Cc1c[nH]c2ccccc12)C(=O)N[C@@H](CCC(N)=O)C(=O)N[C@H](C(=O)N[C@H](C(=O)N[C@@H](CCCNC(=N)N)C(=O)N[C@H](C(=O)O)C(C)(C)C)[C@@H](C)O)C(C)(C)S` (Ac-C[dR][dR]R[2Nal]WQ[Pen]TR[Tle]-OH), in series [7], the Drug uptake is 23%.

As for `CC(=O)N[C@@H](CCCNC(=N)N)C(=O)N[C@@H](CCCNC(=N)N)C(=O)N[C@@H](Cc1ccccc1)C(=O)N[C@@H](Cc1c[nH]c2ccccc12)C(=O)N[C@@H](CCC(N)=O)C(=O)N[C@@H](CS)C(=O)N[C@H](C(=O)N[C@@H](CCCCNC(=O)c1cccnc1)C(=O)N[C@H](C(=O)O)C(C)(C)C)[C@@H](C)O` (Ac-RRFWQCTK(Nicotinoyl)[Tle]-OH), in series [5], the IC50 worked out at 2.2 µM. In other words, the single-digit micromolar range.
